Where a SMILES comes first, the peptide text is derived from it.
Experiments:
Rattus norvegicus [1] = species: Rattus norvegicus; assay: In vitro anti-oxytocic activity on isolated estrogen treated rat uteri without Mg+2; type: functional; conditions: read-out: pA2 (converted)
Summary of the method: (§1)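 Uteri isolated from estrogen-treated female rats, suspended in medium containing either no Mg2+ or 0.5 mM Mg2+. Agonism estimated by the Holton method. Antagonistic pA2 values determined as described by Schild.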

Rattus norvegicus [2] = species: Rattus norvegicus; assay: Anti vasopressor activity was determined; type: functional, organism-based; conditions: read-out: pA2 (converted)
Summary of the method: (§2)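 Vasopressor assay in urethane-anesthetized, phenoxybenzamine-treated rats, given by intravenous injection. Effective dose in nmol/kg is the antagonist dose that cuts the response to 2x units of agonist down to the response to 1x unit given before antagonist. USP posterior pituitary reference standard.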

Rattus norvegicus [3] = species: Rattus norvegicus; assay: In vitro anti-oxytocic activity on isolated estrogen treated rat uteri with 0.5 mM Mg+2; type: functional; conditions: read-out: pA2 (converted); summary of the method: as §1
Rattus norvegicus [4] = assay: Dose that reduces the response seen with 2x units of agonist to equal the response seen with 1x unit of agonist administered before antagonist; type: functional; summary of the method: as §2
Rattus norvegicus [5] = species: Rattus norvegicus; assay: Compound was tested for its antidiuretic activity; type: functional, Urine
[6] = Ratio of antidiuretic to vasopressor agonistic activity; type: functional, Urine
Summary of the method: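 Quotient of antidiuretic to vasopressor agonist potency. Each potency was measured by intravenous injection against the USP posterior pituitary standard: antidiuresis in ethanol-anesthetized, water-loaded rats, and pressor response in phenoxybenzamine-treated, urethane-anesthetized rats.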

Rattus norvegicus [7] = species: Rattus norvegicus; assay: Binding affinity was determined; type: functional, organism-based; conditions: read-out: pA2 (converted)
Rattus norvegicus [8] = species: Rattus norvegicus; assay: In vitro anti-oxytocic activity on isolated estrogen treated rat uteri with Mg+2; type: functional; conditions: read-out: pA2 (converted); summary of the method: as §1
Rattus norvegicus [9] = species: Rattus norvegicus; assay: In vitro anti-oxytocic activity on isolated estrogen treated rat uteri with 0.5 mM Mg+2; Agonist; type: functional; summary of the method: as §1
Rattus norvegicus [10] = species: Rattus norvegicus; assay: In vitro anti-oxytocic activity on isolated estrogen treated rat uteri without Mg+2; Agonist; type: functional; summary of the method: as §1
Rattus norvegicus [11] = species: Rattus norvegicus; assay: In vitro oxytocic activity on isolated estrogen treated rat uteri with 0.5 mM Mg+2

Structure (SMILES) | Kb (Rattus norvegicus [1]) | Kb (Rattus norvegicus [3]) | ED (Rattus norvegicus [4]) | Activity (Rattus norvegicus [5]) | Kb (Rattus norvegicus [7]) | also measured
COc1ccc(C[C@@H]2NC(=O)CCSSC[C@@H](C(=O)N3CCC[C@H]3C(=O)N[C@H](CCCN=C(N)N)C(=O)NCC(N)=O)NC(=O)[C@H](CC(N)=O)NC(=O)[C@H](CCC(N)=O)NC(=O)[C@H](Cc3ccccc3)NC2=O)cc1 [listing 1 of 2 here] | 11.7 nM | 39.8 nM | – | – | – | Kb (Rattus norvegicus [2]): 107 nM
COc1ccc(C[C@@H]2NC(=O)CCSSC[C@@H](C(=O)N3CCC[C@H]3C(=O)N[C@H](CCCN=C(N)N)C(=O)NCC(N)=O)NC(=O)[C@H](CC(N)=O)NC(=O)[C@H](CCC(N)=O)NC(=O)[C@H](Cc3ccccc3)NC2=O)cc1 [listing 2 of 2 here] | – | – | 9.8 nM/kg | 236 units/mg | – | –
COc1ccc(C[C@@H]2NC(=O)CCSSC[C@@H](C(=O)N3CCC[C@H]3C(=O)N[C@@H](CCCN=C(N)N)C(=O)NCC(N)=O)NC(=O)[C@H](CC(N)=O)NC(=O)[C@H](CCC(N)=O)NC(=O)[C@H](Cc3ccccc3)NC2=O)cc1 | – | – | – | 830 units/mg | – | Ratio [6]: 202
CCOc1ccc(C[C@@H]2NC(=O)CCSSC[C@@H](C(=O)N3CCC[C@H]3C(=O)N[C@H](CCCN=C(N)N)C(=O)NCC(N)=O)NC(=O)[C@H](CC(N)=O)NC(=O)[C@H](CCC(N)=O)NC(=O)[C@H](Cc3ccccc3)NC2=O)cc1 [listing 1 of 2 here] | 52.5 nM | 89.1 nM | – | – | 129 nM | –
CCOc1ccc(C[C@@H]2NC(=O)CCSSC[C@@H](C(=O)N3CCC[C@H]3C(=O)N[C@H](CCCN=C(N)N)C(=O)NCC(N)=O)NC(=O)[C@H](CC(N)=O)NC(=O)[C@H](CCC(N)=O)NC(=O)[C@H](Cc3ccccc3)NC2=O)cc1 [listing 2 of 2 here] | – | – | 8.8 nM/kg | 30 units/mg | – | –
COc1ccc(C[C@@H]2NC(=O)CCSSC[C@@H](C(=O)N3CCC[C@H]3C(=O)N[C@H](CCCN=C(N)N)C(=O)NCC(N)=O)NC(=O)[C@H](CC(N)=O)NC(=O)[C@H](C(C)C)NC(=O)[C@H](Cc3ccccc3)NC2=O)cc1 [listing 1 of 2 here] | 17 nM | 9.55 nM | – | – | 97.7 nM | Kb (Rattus norvegicus [8]): 9.55 nM
COc1ccc(C[C@@H]2NC(=O)CCSSC[C@@H](C(=O)N3CCC[C@H]3C(=O)N[C@H](CCCN=C(N)N)C(=O)NCC(N)=O)NC(=O)[C@H](CC(N)=O)NC(=O)[C@H](C(C)C)NC(=O)[C@H](Cc3ccccc3)NC2=O)cc1 [listing 2 of 2 here] | – | – | 8.4 nM/kg | 1740 units/mg | – | –
CCOc1ccc(C[C@@H]2NC(=O)CCSSC[C@@H](C(=O)N3CCC[C@H]3C(=O)N[C@@H](CCCN=C(N)N)C(=O)NCC(N)=O)NC(=O)[C@H](CC(N)=O)NC(=O)[C@H](CCC(N)=O)NC(=O)[C@H](Cc3ccccc3)NC2=O)cc1 [listing 1 of 2 here] | 42.7 nM | 39.8 nM | – | – | 126 nM | –
CCOc1ccc(C[C@@H]2NC(=O)CCSSC[C@@H](C(=O)N3CCC[C@H]3C(=O)N[C@@H](CCCN=C(N)N)C(=O)NCC(N)=O)NC(=O)[C@H](CC(N)=O)NC(=O)[C@H](CCC(N)=O)NC(=O)[C@H](Cc3ccccc3)NC2=O)cc1 [listing 2 of 2 here] | – | – | 11 nM/kg | 242 units/mg | – | –
CCOc1ccc(C[C@@H]2NC(=O)CCSSC[C@@H](C(=O)N3CCC[C@H]3C(=O)N[C@H](CCCN=C(N)N)C(=O)NCC(N)=O)NC(=O)[C@H](CC(N)=O)NC(=O)[C@H](C(C)C)NC(=O)[C@H](Cc3ccccc3)NC2=O)cc1 [listing 1 of 2 here] | 28.2 nM | 22.9 nM | – | – | 85.1 nM | –
CCOc1ccc(C[C@@H]2NC(=O)CCSSC[C@@H](C(=O)N3CCC[C@H]3C(=O)N[C@H](CCCN=C(N)N)C(=O)NCC(N)=O)NC(=O)[C@H](CC(N)=O)NC(=O)[C@H](C(C)C)NC(=O)[C@H](Cc3ccccc3)NC2=O)cc1 [listing 2 of 2 here] | – | – | 6.3 nM/kg | 132 units/mg | – | –
CCOc1ccc(C[C@@H]2NC(=O)CCSSC[C@@H](C(=O)N3CCC[C@H]3C(=O)N[C@@H](CCCN=C(N)N)C(=O)NCC(N)=O)NC(=O)[C@H](CC(N)=O)NC(=O)[C@H](C(C)C)NC(=O)[C@H](Cc3ccccc3)NC2=O)cc1 [listing 1 of 2 here] | 12.6 nM | 22.9 nM | – | – | 28.8 nM | –
CCOc1ccc(C[C@@H]2NC(=O)CCSSC[C@@H](C(=O)N3CCC[C@H]3C(=O)N[C@@H](CCCN=C(N)N)C(=O)NCC(N)=O)NC(=O)[C@H](CC(N)=O)NC(=O)[C@H](C(C)C)NC(=O)[C@H](Cc3ccccc3)NC2=O)cc1 [listing 2 of 2 here] | – | – | 1.9 nM/kg | 187 units/mg | – | –
COc1ccc(C[C@@H]2NC(=O)CCSSC[C@@H](C(=O)N3CCC[C@H]3C(=O)N[C@@H](CCCN=C(N)N)C(=O)NCC(N)=O)NC(=O)[C@H](CC(N)=O)NC(=O)[C@H](C(C)C)NC(=O)[C@H](Cc3ccccc3)NC2=O)cc1 [listing 1 of 2 here] | 11.7 nM | 19.5 nM | – | – | 55 nM | –
COc1ccc(C[C@@H]2NC(=O)CCSSC[C@@H](C(=O)N3CCC[C@H]3C(=O)N[C@@H](CCCN=C(N)N)C(=O)NCC(N)=O)NC(=O)[C@H](CC(N)=O)NC(=O)[C@H](C(C)C)NC(=O)[C@H](Cc3ccccc3)NC2=O)cc1 [listing 2 of 2 here] | – | – | 3.7 nM/kg | 789 units/mg | – | –
CC(C)[C@@H]1NC(=O)[C@H](Cc2ccccc2)NC(=O)[C@H](Cc2ccc(O)cc2)NC(=O)CCSSC[C@@H](C(=O)N2CCC[C@H]2C(=O)N[C@@H](CCCN=C(N)N)C(=O)NCC(N)=O)NC(=O)[C@H](CC(N)=O)NC1=O (HELM PEPTIDE1{[O=C(CCS[*:3])[*:2]].Y.F.V.N.C.P.R.G.[am]}$PEPTIDE1,PEPTIDE1,1:R3-6:R3$$$V2.0) | – | – | – | 1150 units/mg | – | agonist potency (Rattus norvegicus [9]): 26 units/mg; agonist potency (Rattus norvegicus [10]): 31 units/mg; Ratio [6]: 225
CC(C)[C@@H]1NC(=O)[C@H](Cc2ccccc2)NC(=O)[C@H](Cc2ccc(O)cc2)NC(=O)CCSSC[C@@H](C(=O)N2CCC[C@H]2C(=O)N[C@H](CCCNC(=N)N)C(=O)NCC(N)=O)NC(=O)[C@H](CC(N)=O)NC1=O (HELM PEPTIDE1{[O=C(CCS[*:3])[*:2]].Y.F.V.N.C.P.[dR].G.[am]}$PEPTIDE1,PEPTIDE1,1:R3-6:R3$$$V2.0) | – | – | 7.2 nM/kg | 1230 units/mg | – | agonist potency (Rattus norvegicus [9]): 3 units/mg; agonist potency (Rattus norvegicus [10]): 8 units/mg
N=C(N)NCCC[C@@H](NC(=O)[C@@H]1CCCN1C(=O)[C@@H]1CSSCCC(=O)N[C@@H](Cc2ccc(O)cc2)C(=O)N[C@@H](Cc2ccccc2)C(=O)N[C@@H](CCC(N)=O)C(=O)N[C@@H](CC(N)=O)C(=O)N1)C(=O)NCC(N)=O (stereo in doubt; form 1) [DESMOPRESSIN] | – | – | – | 1740 units/mg | – | agonist potency (Rattus norvegicus [10]): 54 units/mg; agonist potency (Rattus norvegicus [11]): 167 units/mg; Ratio [6]: 5
N=C(N)NCCC[C@@H](NC(=O)[C@@H]1CCCN1C(=O)[C@@H]1CSSCCC(=O)N[C@@H](Cc2ccc(O)cc2)C(=O)N[C@@H](Cc2ccccc2)C(=O)N[C@@H](CCC(N)=O)C(=O)N[C@@H](CC(N)=O)C(=O)N1)C(=O)NCC(N)=O (stereo in doubt; form 2) [DESMOPRESSIN] | – | – | – | 1200 units/mg | – | agonist potency (Rattus norvegicus [9]): 2.9 units/mg; agonist potency (Rattus norvegicus [10]): 1.5 units/mg; Ratio [6]: 3037

Reference: ChEMBL document CHEMBL1124330, “2-O-alkyltyrosine derivatives of 1-deamino-arginine-vasopressin: highly specific and potent antidiuretic agonists” (J Med Chem, 1989)
